For 96 molecules, cytotoxicity results are on record in ChEMBL document CHEMBL4513216, “Probing the Open Global Health Chemical Diversity Library for Multistage-Active Starting Points for Next-Generation Antimalarials” (ACS Infect Dis, 2020).

A short description of this data set: Toxicity liver stage against HepG2, at 10uM. It counts as cell-based. Also noted: test concentration 10 uM, cell line HepG2-A16-CD81EGFP. As to conditions: human, HepG2-A16-CD81EGFP cells; read-out: INHIBITION
Summed up: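 Uninfected HepG2-A16-CD81EGFP cells, 3 × 10^3 per well, 1536-well, plated on prespotted compound at 10 μM final, parasite-free screening media added to match infected plates; puromycin 10 μM positive, DMSO 0.5% negative; run in parallel with 48 h PbLuc assay at 37 °C, 5% CO2; viability by CellTiter-Glo luminescence, normalized to controls.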

As for `CCc1cccc(NS(=O)(=O)c2cc3c(c(C(=O)O)c2)OCCO3)c1`, the cytotoxicity at 10 µM is 2.89%. With `CCc1cccc(CC(=O)NC2CCN(C(=O)NC(C)(C)C)CC2)c1`, the cytotoxicity at 10 µM is -4.73%. Next, `O=C1CCN(C(=O)NCCc2c[nH]c3ccc(Cl)cc23)CCN1`: 4.26%. Next, `Cc1cc(C)c(CNC(=O)C(C)Oc2ccccc2C#N)c(=O)[nH]1` (stereo unspecified): 4.59%; `O=C(NCC1CCCO1)c1ccc(S(=O)(=O)NCCc2cn[nH]c2)cc1` (stereo unspecified): 5.5%; `Cc1ccc(Cl)c2c1C1(NC(=O)c3cccnc3N1)C(=O)N2` (stereo unspecified): 11.9%. Under `O=C(c1ccco1)N1CCOCC2(C1)CN(c1ccccc1)C(=O)CO2` (stereo unspecified) stands -10.1%; under `Cc1nc2cc(O)nn2c(C)c1CCC(=O)N(C)CCC(C)C`, -146%; under `COc1cc(CN)c(OC)c2c1OCO2`, -1.29%. For `Cc1nc(C)c(CNCC2(COc3cccnc3)C[C@@H](O)[C@@H](O)C2)s1` (stereo partly specified), the cytotoxicity at 10 µM was -1.36%. Under `CCNC(=O)NC(c1ccc(C)cc1)c1cccc(S(C)(=O)=O)c1` (stereo unspecified) stands -5.82%. Next, `CC(C)NC(=O)c1nc2c(s1)CCCN2Cc1ccccc1`: 18.3%; `CCc1nc(CN(C)CC(=O)N(C)C2CC2)cs1`: -3.54%; `Cc1cc(N2CCCC2c2nnc3n2CCCCC3)nc(N)n1` (stereo unspecified): -10.1%. In the case of `CSCC[C@@H](CO)NC(=O)c1sc(-c2ccc(Cl)cc2)nc1C`, the cytotoxicity at 10 µM came to 6.45%.

Regarding `CN1CCCC1c1cncc(C(=O)NCc2ccccc2)n1` (stereo unspecified), the cytotoxicity at 10 µM was -1.67%. As for `CSCC(=O)N1CCOC(c2nc(C)n[nH]2)C1` (stereo unspecified), the cytotoxicity at 10 µM stood at 0.986%.

Consider `Cn1cc(C(=O)N2CCOc3cc(F)ccc32)ccc1=O`, for which the cytotoxicity at 10 µM is -2.55%. Turning to `Cc1cc(CN2CCC(CNS(=O)(=O)c3ccc(Br)s3)CC2)c(C)o1`, the cytotoxicity at 10 µM was -2.72%. Next, `CCCc1cnc(C)nc1N1CCC(Cn2cc(CO)nn2)CC1`: -4.57%; `O=C(NCc1nc2cc(F)ccc2[nH]1)c1ccc[nH]1`: 11.9%; `Cc1cc(C(=O)NC(CC(C)C)C(=O)Nc2cc[nH]n2)c(C)o1` (stereo unspecified): -11.7%.

Take `Cc1cc2ccccc2n1CCC(=O)N1CCCC(O)(CN(C)C)CC1` (stereo unspecified): the cytotoxicity at 10 µM is -1.88%. Next, `Cc1nccn1-c1cc(CNS(=O)(=O)N2CCCC(C)C2)ccn1` (stereo unspecified): -2.42%; `CCCn1nccc1NC(=O)CN1CCC[C@H]1CO`: -1.8%. Next, `O=C(NCCNc1ccc(C(F)(F)F)cn1)c1ccc(Br)cc1F`: 7.15%; `FC(F)(F)COc1cccc(-c2nc3c([nH]2)CCNC3)c1`: 4.5%; `NC(=O)CN1CCC(C(=O)NCc2ccc3nonc3c2)CC1`: -0.969%. Take `CC(C#N)CN(C)Cc1ccc(Cl)c2cccnc12` (stereo unspecified): the cytotoxicity at 10 µM was -40.4%.

For the molecule `COCC1c2nnn(CC3CC3)c2CCN1C(=O)c1ccnnc1` (stereo unspecified), the cytotoxicity at 10 µM was -7.44%. Under `CCc1nnc2n1CCN(CC(=O)N(CC)C1=CCCCC1)C2` stands -0.0192%. Next, `COc1ccc(C(=O)NCCc2nnc3ccccn23)c(OC)c1`: 9.6%. Under `NC1CCN(C(=O)c2c(F)cccc2Br)CC1` stands 11.4%; under `COCc1noc(-c2ccc(N(C)Cc3c(C)n[nH]c3C)nc2)n1`, 0.897%. Take `Cc1ccc2nc(CNCCCN3CCCC3=O)cc(O)c2c1`: the cytotoxicity at 10 µM was -1.14%.

For `O=C(O)c1ccc(Cc2cccc(F)c2)nc1`, the cytotoxicity at 10 µM came out at 3.11%. Under `CCOCc1nc2c(c(N(C)Cc3snnc3C)n1)CCNCC2` stands 10.7%. Under `COc1ccc(Cn2nnnc2SCC2CCCN(C)C2)cc1` (stereo unspecified) stands -1.33%; under `CCN(CC1CCOC1)C(=O)Nc1ccc(OCC(F)(F)F)nc1` (stereo unspecified), -11.3%. Next, `c1ccc2c(NC3CCc4ncnn4C3)ncnc2c1` (stereo unspecified): 7.21%; `O=C(NCCc1c[nH]cn1)c1ccc2c(c1)C(=O)N(C1CC1)C2=O`: 11.7%; `CN(C)c1nc(N)nc(CSCCC(=O)Nc2ccc(F)cc2)n1`: -1.33%.

On to `O=C(NCc1ccccn1)NC1CCOc2ccccc21` (stereo unspecified), for which the cytotoxicity at 10 µM is -8.99%. Under `CCn1ncnc1C(C)NC(=O)C1CCN(C2CCCCC2)CC1` (stereo unspecified) stands -149%.

Consider `CCNC(=O)[C@@H]1CCCN1C1(C(=O)NC)CCCCC1`, for which the cytotoxicity at 10 µM was 5.09%. Regarding `CC(=O)NCC1CCN(C(=O)NCc2ccc3c(c2)OCCO3)CC1`, the cytotoxicity at 10 µM is -7.11%. On to `Cc1ccc(-c2cc(CS(=O)(=O)NC3CCCNC3=O)on2)cc1` (stereo unspecified), for which the cytotoxicity at 10 µM is -172%.

Regarding `O=C(NCc1cccc(-n2cncn2)c1)NCC(C1CC1)C1CC1`, the cytotoxicity at 10 µM worked out at 6.03%.

In the case of `Cc1ccc(NC(=O)c2ccc(N3CCCCC3)nn2)c(Cl)c1`, the cytotoxicity at 10 µM is -10.7%. Under `Cc1ccc([C@@H]2CN(S(=O)(=O)c3cc(C)ccc3F)C[C@H]2N(C)C)cc1` stands -7.21%; under `CCN(CCOC)C(=O)c1cc(COc2ccc3c(c2)CCCC3)on1`, -146%. For `COCCn1nc(C(=O)N(C)Cc2cnn(C)c2)ccc1=O`, the cytotoxicity at 10 µM was -2.44%. With `O=C(NC1CCN(c2cccc(OC(F)(F)F)c2)C1=O)C1CC1` (stereo unspecified), the cytotoxicity at 10 µM came out at 19.2%. Under `CC(=O)N1CCO[C@@H]2CN(C(=O)NCc3ccccc3)CC[C@@H]2C1` stands -97.7%; under `Cc1ccn2cc(C(=O)N3CCCC3c3c(C)nn(C)c3C)nc2c1` (stereo unspecified), 3.2%. Turning to `Cc1ccc(F)c(OC2(C(=O)O)CCN(C(=O)c3ccncc3)CC2)c1`, the cytotoxicity at 10 µM was found to be 5.03%.

In the case of `CC(C)c1nc2cc(NC(=O)c3n[nH]c4c3CCC4)ccc2n1C`, the cytotoxicity at 10 µM was -5.37%. Next, `CC(C)(C)C(=O)NC(c1nccs1)C1CCN(CC2CCCCC2)CC1` (stereo unspecified): 6.5%; `CC(=O)N(C)c1nc(CN2CCCC2Cn2cncn2)cs1` (stereo unspecified): -1.01%; `COC(C)(C)Cn1ccnc1-c1cccc(C(C)N(C)C)c1` (stereo unspecified): -3.59%. Next, `c1ccc(Cn2cc3c(n2)C(COCC2CC2)OCC3)nc1` (stereo unspecified): -6.63%; `Cc1nc(CN(C)C2CCN(CC3CCOCC3)C2)no1` (stereo unspecified): -4.68%; `O=c1[nH][nH]c2cn(-c3ccccc3)c(=O)n12`: 4.6%.

Take `COc1cc(C)sc1C(=O)NCCNc1ccccc1`: the cytotoxicity at 10 µM is -7.64%. Next, `CCN1CCCC(c2c(-c3ccccc3)ncn2CC(N)=O)C1` (stereo unspecified): -15.4%; `Cc1cc(F)cc2c(NCC(C)(C)C(N)=O)c(C#N)cnc12`: -3.25%.

Consider `CC(C)c1noc(CCC(=O)N2CCN(Cc3ccncc3)CC2)n1`, for which the cytotoxicity at 10 µM was -9.08%. Next, `Cc1nc(CN2C(=O)CCC23CCN(c2ncccn2)CC3)cs1`: -7.71%; `CCN1CCCC1CNCc1cc2cc(OC)ccc2[nH]c1=O` (stereo unspecified): -10.2%; `O=C(c1nnn(-c2ccc(C(F)(F)F)cc2)n1)N1CC(O)C1`: -4.63%. Next, `Cc1cc(C)n(-c2ccccc2NC(=O)NCCS(=O)(=O)CC(C)C)n1`: -3.92%. Next, `COc1cc(CCC(=O)NC2CCCN(C)C2)ccc1OCC(F)(F)F` (stereo unspecified): -4.54%. On to `Cc1[nH]ncc1C(=O)N1CCCC1c1noc(C2CC2)n1` (stereo unspecified), for which the cytotoxicity at 10 µM is -18.1%. Next, `CC(C)CN1C(=O)CC[C@H]2CN(C(=O)c3ncc[nH]3)CC[C@H]21`: 5.09%; `CCc1cccc(N2CCC(NC(=O)C3CCOCC3)CC2)c1`: -8.93%. Next, `Cn1cnc2ccc(NC(=O)CC3CCN(C4CCCCC4)CC3)cc21`: 25.9%. Next, `NC(=O)N1CCC(C(=O)NC2CCc3nccn3C2)CC1` (stereo unspecified): -2.09%. As to `O=C(NCCCn1ccnc1)N1CCCC1c1ccsc1` (stereo unspecified), the cytotoxicity at 10 µM is -6.04%. As to `CC(C)CNC(=O)C1=NOC2(CCN(Cc3ccc(C(C)C)cc3)C2)C1` (stereo unspecified), the cytotoxicity at 10 µM is 32.3%. For `Cn1ccc(C(=O)N2CCOC(c3ccc(C(N)=O)cn3)C2)n1` (stereo unspecified), the cytotoxicity at 10 µM is -20%. Under `COc1ccc(C2CCCN2Cc2nnnn2C2CC2)cc1OC` (stereo unspecified) stands 2.49%. Next, `COc1ccc(OC)c(CNCc2ccnc(N3CCCCC3)c2)c1`: 0.25%. Consider `Cc1ncsc1CCN(C)Cc1cc2n(n1)CCN(S(C)(=O)=O)C2`, for which the cytotoxicity at 10 µM was -12.8%. `Cc1cccc(CN2C(=O)C[C@H]3[C@@H]2CCN3Cc2nccs2)n1`: the cytotoxicity at 10 µM is -2.92%. Next, `Cc1cc(CNC(=O)N2CCN(C(C)c3cccnc3)CC2)c(C)o1` (stereo unspecified): -8.54%; `O=C1CC(NS(=O)(=O)c2ccc3ccccc3c2)CN1` (stereo unspecified): 3.94%. Next, `Cn1cc(CCC(=O)N2CCCC(n3cncn3)C2)cn1` (stereo unspecified): -15.1%. Under `CN(C)S(=O)(=O)c1ccc(CNC(=O)C2CC(=O)N(C(C)(C)C)C2)cc1` (stereo unspecified) stands 2.13%. For `CCC(=O)N(CCC(=O)O)Cc1ccc(F)c(F)c1`, the cytotoxicity at 10 µM was -1.99%.

In the case of `Cc1cc(C)n(-c2ccc(CNCc3cccc(C#N)c3)cn2)n1`, the cytotoxicity at 10 µM is -10.2%. Next, `O=C(C1CC=CC1)N1CCCn2nnc(CNc3ncccn3)c2C1`: 6.97%; `Cc1noc(C(C)C)c1C(=O)NCC(c1ccccc1)N(C)C` (stereo unspecified): -7.72%. Under `O=C1CCC(c2nc(C3CCN(C(=O)C4CC4)CC3)no2)N1` (stereo unspecified) stands -1.7%; under `CCN(C)CCNC(=O)Cc1nc(-c2ccco2)oc1C`, -12.5%. Under `Cc1cc(C2CCCN(CCNS(=O)(=O)c3ccccc3)C2)n[nH]1` (stereo unspecified) stands -28.5%; under `CC(C)CCC(=O)Nc1ncn(CC(=O)N2CCCCCC2)n1`, 1.17%.
